NR2E3 ag-1: NR2E3 agonists in two-hybrid cells, primary screen, cell-based, luminescence, CHO-S, Gal4-NCOR/VP16-NR2E3 | luciferase | 360,000 tested, 0.35% active | inhibition of corepressor binding, % at 3.98 µM;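 active means inhibition above the mean of all tested compounds plus 3 SD, cut at about 70% in these data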;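 further: 0% = DMSO with NR2E3 transfected cells and 100% = cells lacking NR2E3 construct; higher means lower luciferase signal from less NR2E3 corepressor binding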
COUP-TFII inh: NR2F2 transcriptional activity inhibitors, primary screen, cell-based, luciferase reporter, HEK293T, luminescence. AID 686940, 2013. inhibition, % at 8.6 µM. HEK293T NGFI-A luciferase reporter. COUP transcription factor 2 (Homo sapiens), P24468. 370,000 tested, 0.7% active;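 active means inhibition above a per-plate cutoff, mean inhibition of test wells between control levels plus 3 SD, cut at about 38% in these data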;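 further: cells cotransfected with COUP-TFII expression vector driving the NGFI-A reporter; 0% = median of COUP-TF2 test wells and 100% = reporter-only cells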
Target sequence (P24468 whole entry, looked up): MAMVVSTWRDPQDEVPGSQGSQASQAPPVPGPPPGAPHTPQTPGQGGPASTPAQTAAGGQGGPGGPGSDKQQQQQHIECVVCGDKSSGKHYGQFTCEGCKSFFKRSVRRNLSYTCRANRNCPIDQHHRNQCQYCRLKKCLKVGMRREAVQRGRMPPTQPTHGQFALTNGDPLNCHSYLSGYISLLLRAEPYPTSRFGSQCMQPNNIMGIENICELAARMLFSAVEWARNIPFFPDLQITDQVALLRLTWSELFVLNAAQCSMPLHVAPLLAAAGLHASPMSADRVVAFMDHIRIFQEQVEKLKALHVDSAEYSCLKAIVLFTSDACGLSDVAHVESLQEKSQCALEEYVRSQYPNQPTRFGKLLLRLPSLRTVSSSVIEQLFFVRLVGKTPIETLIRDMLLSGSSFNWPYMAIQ
SMARCA2 act: SMARCA2 (BRM) function activators, primary screen, cell-based, luminescence, high throughput; MG213 cells, MMTV-luciferase reporter, dexamethasone, overnight; activation, % at 9.1 µM; 370,000 tested, 1% active; AID 652017, 2013; in the data active means activation above about 7.8%;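 further: 0% = vehicle wells and 100% = reference activator wells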
GalR3 antag: GalR3 antagonists in HEK293 cells, primary screen, cell-based, fluorescence readout; HEK293 GalR3-CNG cAMP membrane potential fluorescence; galR3 body fused to GalR1 C-terminus; Galanin receptor type 3 (Homo sapiens), O60755; 360,000 tested, 0.44% active; AID 651719, 2012; inhibition, % at 3 µM;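 active means inhibition above the screen-wide average plus 3 SD, cut at about 13% in these data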;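 further: forskolin and galanin both at EC90 stimulate the cells; cAMP rise reported by CNG channel membrane potential dye signal; 0% = forskolin plus galanin with DMSO and 100% = forskolin alone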
Target sequence (O60755 1-299 limits assumed): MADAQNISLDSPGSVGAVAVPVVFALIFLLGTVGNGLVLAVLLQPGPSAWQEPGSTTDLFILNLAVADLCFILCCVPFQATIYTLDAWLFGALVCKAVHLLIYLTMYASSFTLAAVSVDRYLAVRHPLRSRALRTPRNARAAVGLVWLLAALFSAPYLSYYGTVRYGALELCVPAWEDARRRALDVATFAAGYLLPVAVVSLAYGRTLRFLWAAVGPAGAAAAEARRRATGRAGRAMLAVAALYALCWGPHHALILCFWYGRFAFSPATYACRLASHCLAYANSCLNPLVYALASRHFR
NR2E3 ag-2: inhibitors of NR2E3-RetCOR corepressor binding, primary screen, NR2E3 agonist project, biochemical, TR-FRET, GST-NR2E3, biotin-RetCOR; inhibition of corepressor binding, % at 4.78 µM; 320,000 tested, 0.12% active; 1536-well; Photoreceptor-specific nuclear receptor (Homo sapiens), Q9Y5X4;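 active means percent inhibition above the cutoff of mean plus 3 SD of all tested compounds, set per screening campaign, cut at about 20% in these data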;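 further: 0% = DMSO wells and 100% = biotin wells as full block of FRET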
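System: GST-tagged NR2E3 plus biotinylated RetCOR corepressor; Amount: 1.35 nM GST-tagged NR2E3 final; Dosing: single nominal compound dose of 4.8 µM; Schedule: 5 h incubation at 4 °C; Technique: TR-FRET with europium anti-GST and streptavidin-D2, 340 nm excitation; Controls: biotin wells as high control, 0.6% DMSO wells as low control.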
GalR3 conf: GalR3 antagonist hit confirmation, cell-based, fluorescence, triplicate | inhibition, % at 3 µM | HEK293 GalR3 CNG cAMP biosensor, membrane potential fluorescence; galR3 fused to GalR1 carboxy tail; challenged with forskolin and galanin at EC90 | 1,600 tested, 59% active | shares compounds with GalR3 antag;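 active means inhibition above the primary screen's cutoff, the mean inhibition of all screened compounds plus 3 SD, cut at about 13% in these data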;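 further: 0% = forskolin plus galanin and 100% = forskolin alone with DMSO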
HEK-CNG parental: nonspecific cAMP agonists in parental HEK-CNG cells, counter-screen for GalR3 antagonist project, cell-based, fluorescence, high throughput. shares compounds with GalR3 antag. AID 652268, 2013. HEK293-CNG parental cells, cAMP membrane potential fluorescence; normalised: DMSO wells 0%, forskolin wells 100%. 1,600 tested, 10% active. activation, % at 3 µM; in the data active means activation above about 1.3%
An asterisk follows results filed as active; · = no result given. Shown are actives, neighbours in structure and some others; about 2.2% of the full set was active somewhere.

SMILES	NR2E3 ag-1	COUP-TFII inh	SMARCA2 act	GalR3 antag	NR2E3 ag-2	GalR3 conf	HEK-CNG parental
O=C(c1ccc(Cl)c([N+](=O)[O-])c1)N(Cc1ccccc1)C1CCS(=O)(=O)C1 (centres undefined)	-15.1	2.9	3.2	-1.1	-4.7	·	·
CCCC[C@H]1C2CC(OC(=O)Nc3ccc(C)cc3)C(C2)[C@H]2CCCCN21 (some centres undefined)	·	-17.0	-2.7	·	·	·	·
Cc1nc2sc(C(=O)c3ccccc3)c(N)c2c(C)c1C	-48.8	-13.7	-0.5	13.1*	-3.0	2.1	-0.3
COC(=O)C1CN(Cc2ccccc2)CCS(=O)(=O)N1Cc1ccc(C)cc1 (centres undefined)	·	5.0	-0.7	·	·	·	·
CC(C)C(=O)OCCCN1CCC2(CCC(c3ccccc3)CC2)C1=O (centres undefined)	·	-11.4	-3.1	·	·	·	·
CC1CCN(S(=O)(=O)c2ccc3ncn(CC(=O)N(C)Cc4ccccc4)c(=O)c3c2)CC1	-5.0	5.3	-4.8	-5.3	3.6	·	·
Cc1ccc(C)c(NC(=O)c2ccc(CS(=O)(=O)Cc3ccccc3C)o2)c1	·	-4.3	-3.8	·	·	·	·
CCC(C)c1ccc(OCC(=O)Nc2ccc(CN3CCOCC3)cc2)cc1 (centres undefined)	-19.0	27.7	-2.9	18.4*	·	8.9	0.2
N/C(=N\OC(=O)c1cccc(Cl)c1)c1cccnc1	-83.6	-29.2	4.0	·	-1.9	7.9	0.8
O=[N+]([O-])c1ccc2c(c1)CO[C@]21O[C@H](CCO)C[C@H](O)[C@H]1O	·	-2.5	-2.3	-5.4	·	·	·
Cc1nnc(NC(=O)CSc2nc3ccccc3o2)s1	4.1	10.5	-2.7	-2.0	-1.1	·	·
O=[N+]([O-])c1c(Nc2ccc(O)cc2)cc(Cl)c2nonc12	22.0	14.7	-10.0	57.8*	-0.8	51.1*	0.3
CN(C)S(=O)(=O)c1cccc(-c2cn3cccnc3n2)c1	-14.3	-8.5	0.9	·	-0.6	8.9	0.8
Cc1ccc(NC(=O)CCS(=O)(=O)c2ccccc2)c(C)c1	·	-4.6	-5.1	·	·	·	·
CCOC(=O)c1ccc(NC(=O)Nc2nncs2)cc1	-36.2	-71.2	-1.7	14.0*	·	19.6*	1.4*
COc1ccc(CCNC(=O)c2csc3c2CCCC3)cc1OC	-3.4	-6.0	-6.2	12.6*	5.6	3.4	0.1
COc1cc(/C=N/NC(=O)c2ccncc2)ccc1OC(C)=O	0.1	5.0	-1.0	-10.3	0.0	·	·
Cc1cc(=O)[nH]c(SCC(=O)c2ccc3c(c2)NC(=O)CO3)n1	-14.1	-5.9	-6.5	15.1*	0.2	-0.2	0.2
Cc1ccc(-n2c(COc3ccccc3)nnc2SCC(=O)Nc2ccccc2-c2ccccc2)cc1	·	10.1	-5.2	·	·	·	·
COc1ccc(Cl)cc1NC(=O)C(OC)c1ccccc1 (centres undefined)	-4.1	1.1	-2.8	-6.8	4.3	·	·
CCOc1nc(C#N)nc(N2CCCCC2)n1	4.5	4.2	-4.9	95.2*	·	107.5*	0.0
COc1ccc(OCCOC(=O)c2[nH]c(C)c(C(C)=O)c2C)cc1	19.5	18.8	-6.3	15.6*	8.8	9.8	-0.8
CNc1nc2c(N)ncnc2n1[C@H]1O[C@@H](CO)[C@H](O)[C@@H]1O	-30.0	-32.8	-2.1	26.1*	2.5	39.9*	0.3
Cc1ccc(NC(=O)c2cnn(-c3ccccc3)c2NC(=O)c2ccco2)cc1	-46.6	-14.4	2.2	0.1	2.0	·	·
Cc1ccccc1NC(=O)OC1CCC12CCCCC2 (centres undefined)	·	-9.5	-3.5	·	·	·	·
SMILES	NR2E3 ag-1	COUP-TFII inh	SMARCA2 act	GalR3 antag	NR2E3 ag-2	GalR3 conf	HEK-CNG parental
CC(C)c1ccc(/C=C/C(=O)NC(=S)NN2CCOCC2)cc1	0.8	-8.9	3.9	-1.6	·	·	·
COc1ccc(CCNC(=O)c2ccc(Br)cc2)cc1	3.2	-1.5	0.6	-8.1	·	·	·
COCCCn1c(=S)[nH]c2ccc(N3CCOCC3)cc2c1=O	-18.7	17.3	-1.7	1.6	3.6	·	·
CC(C)CC(O)(CC(C)C)c1cn(C(=O)N(c2ccccc2)c2ccccc2)nn1	·	-1.6	·	·	·	·	·
O=C(OC1CC2CCC(C1)[N+]21CCCC1)C(O)(c1ccccc1)c1ccccc1 (centres undefined)	·	-14.9	-5.6	·	·	·	·
CCOC(=O)CNC(=O)CNC(=O)c1ccc(OCC(C)C)cc1	-9.4	9.2	2.2	86.0*	-1.5	5.7	0.0
CCOC(=O)CC[C@@H]1CC[C@]2(CCCN(C(=O)c3ccco3)C2)O1	·	-12.0	-2.2	·	·	·	·
COc1ccc(-c2nc(C#N)c(NCc3ccc(F)cc3)o2)cc1OC	-5.8	6.9	-0.3	13.4*	1.1	25.0*	0.0
c1cncc(-c2nnc3sc(C4CCCCC4)nn23)c1	-11.8	-13.9	0.0	·	0.3	4.4	0.2
O=C1C(CN2CCCC2)CCCC1CN1CCCC1 (centres undefined)	1.4	-69.6	-4.3	15.1*	·	-1.1	1.0
CCCCCC[C@H](CN(CCCC)S(C)(=O)=O)c1ccccc1	·	14.1	-4.6	·	·	·	·
Nc1nc(-c2ccccc2)cc(N2CCCCC2)n1	-50.6	-25.4	0.2	0.0	1.4	·	·
CCOc1cccc(Nc2cc3n(c(=O)n2)CCc2cc(OC)c(OC)cc2-3)c1	-13.3	-16.4	-2.1	16.5*	2.2	56.2*	0.2
O=C(NCc1ccco1)C1CCCN(S(=O)(=O)c2ccc(F)cc2)C1 (centres undefined)	·	6.2	6.7	·	·	·	·
COc1cc(-c2[nH]nc3c2C(c2ccoc2)C(C#N)=C(N)O3)cc(OC)c1OC (centres undefined)	3.1	-11.9	-0.9	18.5*	-2.0	1.5	0.2
COc1ccc(/C=C/C2=NNC(=O)CC2)cc1	-59.0	-1.6	0.8	14.7*	-3.7	8.9	0.1

Screens as filed in PubChem.
